ChEMBL document CHEMBL4364289, “The structure-activity profile of mercaptobenzamides' anti-HIV activity suggests that thermodynamics of metabolism is more important than binding affinity to the target” (Eur J Med Chem, 2019)

Key:
[1] = system: Human immunodeficiency virus 1; assay: Antiviral activity against HIV1 RF infected in human CEM-SS cells assessed as inhibition of viral replication incubated for 6 days by XTT assay; assay type: functional, organism-based
Procedure, shortened: (§1)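 CEM-SS cells (2.5 × 10³/well) in RPMI with 10% FBS, 2 mM L-glutamine, penicillin/streptomycin; six serial compound concentrations added with HIV-1 RF titered to give 85–95% cell killing at day 6. AZT run in parallel as positive control. Incubated 6 days at 37 °C, 5% CO2; viability by XTT (OD 450/650 nm). EC50 from percent CPE reduction; SI = TC50/EC50.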

[2] = Prodrug activation in human PBMC cells assessed as 2-(3-amino 3-oxopropylcarbamoyl)benzenethiolate formation; assay type: cell-based
[3] = (§2) Cytotoxicity against human CEM-SS cells assessed as reduction in cell viability incubated for 6 days by […]; assay type: cell-based; conditions: CEM-SS cells, read-out: TC50
Procedure, shortened: (§3)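 Uninfected CEM-SS cells (2.5 × 10³/well) in RPMI with 10% FBS, 2 mM L-glutamine, penicillin/streptomycin, exposed to six serial compound concentrations for 6 days at 37 °C, 5% CO2. Viability read by XTT staining (OD 450/650 nm); TC50 derived from percent viability of uninfected drug-control wells.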

[4] = Selectivity index, ratio of TC50 for human CEM-SS cells to EC50 for HIV1 RF infected in human CEM-SS cells; assay type: toxicity, cell-based; conditions: for selectivity ratio: CEM-SS cells, read-out: Selectivity Index; procedure, shortened: as §1
[5] = Drug metabolism of compound in phosphate buffer incubated for 12 hrs in presence of acetyl-1,2,13C2 CoA by 13C-NMR spectrometric method
Procedure, shortened: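 Thiol and acetyl-1,2-13C2 CoA at 10:1 stoichiometric ratio incubated in degassed (helium-sparged) 0.1 M phosphate buffer pH 7.0 (4:1 H2O/D2O) with 2% DMF, 37 °C, 12 h in a sealed NMR tube. Equilibrium confirmed by 13C NMR monitoring; equilibrium constant for thiol–thioester exchange determined from spectra.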

[6] = Dissociation constant, pKa of compound; assay type: physicochemical
CEM-SS = assay: as §2; assay type: cell-based; conditions: cem-ss, 144 h, read-out: TC50 (the source's name); procedure, shortened: as §3
[7] = Drug metabolism of compound in glutathione assessed as 2-(3-amino 3-oxopropylcarbamoyl)benzenethiolate formation
[8] = Drug metabolism of compound in nucleophilic proteinogenic cysteines assessed as 2-(3-amino 3-oxopropylcarbamoyl)benzenethiolate formation
[9] = Human immunodeficiency virus 1, RF, CEM-SS, 144 h

Row | SMILES | EC50 [1, 9] | CC50 at 144 h [3] | selectivity ratio [4] | also measured
1 | CCCC(=O)OCSc1ccccc1C(=O)NCCC(N)=O | 2.4 µM | > 100 µM |  | Drug metabolism [2]: Metabolite_Detected
2 | CCCC(=O)OCSc1ccccc1C(=O)NCC(=O)NCC(=O)OC | 4.9 µM | > 100 µM | > 20.4 | 
3 | NC(=O)CCNC(=O)c1cccc(S)c1 | > 100 µM | > 100 µM |  | 
4 | CCCC(=O)OCSc1ccccc1C(=O)NC | > 100 µM | 5.7 µM |  | 
5 | CCCC(=O)OCSc1ccccc1C(=O)NCC(=O)NC(C)(C)C | 9.1 µM | 46.8 µM | 5.14 | 
6 | NC(=O)CCNC(=O)c1ccccc1S |  |  |  | Ke [5]: 0.0023; pKa [6]: 5.83
7 | CCCC(=O)OCSc1ccccc1C(=O)NCC(=O)NC(C)C | 5 µM | 92 µM | 18.4 | 
8 | CCCC(=O)OCSc1ccccc1C(=O)N1CCC[C@H]1C(N)=O | > 100 µM | > 100 µM |  | 
9 | CCCC(=O)OCSc1ccccc1CC(=O)NCC(N)=O | > 100 µM | > 100 µM |  | 
10 | CCCC(=O)OCSc1ccc(OC(F)(F)F)cc1C(=O)NC(C)(C)C(N)=O |  | < 56.1 µM |  | 
11 | CCCC(=O)OCSc1ccccc1C(=O)NCCCCCCC(N)=O | 1 µM | 10.4 µM | 10.4 | 
12 | CCCC(=O)OCSc1ccccc1C(=O)N[C@@H]1CCC[C@H]1C(N)=O | 1.7 µM | 43.7 µM | 25.7 | 
13 | CCCC(=O)OCSc1c(C)cccc1C(=O)NCCC(N)=O | > 100 µM |  |  | 
14 | CCCC(=O)OCSc1ccccc1C(=O)NCCCCCCNC(C)=O | 1.5 µM | 8 µM | 5.33 | 
15 | CCCC(=O)OCSc1ccccc1C(=O)NCC(=O)N(C)C | 4.7 µM | 38.3 µM | 8.15 | 
16 | CCCCCNC(=O)CNC(=O)c1ccccc1SCOC(=O)CCC | 10.3 µM | 24.8 µM | 2.41 | 
17 | CCCC(=O)OCSc1ccccc1C(=O)NCC(=O)NCCN(C)C | 6.6 µM | 76.9 µM | 11.6 | 
18 | CCCC(=O)OCSc1ccccc1C(=O)N[C@@H]1CCC[C@@H]1C(N)=O | 1.8 µM | 90 µM | 50 | 
19 | CCCC(=O)OCSc1ccccc1C(=O)N[C@H]1CCC[C@H]1C(N)=O |  |  |  | EC50 [1]: 3 µM; CC50 (CEM-SS): 84.8 µM; Selectivity Index [4]: 28.3
20 | CCCC(=O)OCSc1ccccc1C(=O)N(C)CC(=O)NC | > 100 µM | 62.5 µM |  | 
21 | CCCC(=O)OCSc1ccccc1C(=O)N[C@H]1CCC[C@H]1C(N)=O (racemic) | 5.32 µM | 89.9 µM | 16.9 | 
22 | CCCC(=O)OCSc1ccc(OC)cc1C(=O)NCCC(N)=O | 1.5 µM | > 100 µM |  | 
23 | CCCC(=O)OCSc1ccccc1C(=O)NCC(N)=O | 2.9 µM | > 100 µM |  | 
24 | CCCC(=O)OCSc1ccccc1C(=O)NCCCCNC(C)=O | 0.57 µM | 17.4 µM | 30.5 | 
25 | C#CCNC(=O)CNC(=O)c1ccccc1SCOC(=O)CCC | 4.7 µM | 95.4 µM | 20.3 | 

Row | SMILES | EC50 [1, 9] | CC50 at 144 h [3] | selectivity ratio [4] | also measured
26 | CCCC(=O)OCSc1ccccc1C(=O)NCCCCCC(N)=O | 3.1 µM | 16.3 µM | 5.26 | 
27 | CCCC(=O)OCSc1ccccc1C(=O)NCCCNC(C)=O | 1.1 µM | 21.1 µM | 19.2 | 
28 | CCCC(=O)OCSc1ccccc1C(=O)NCCCCCNC(C)=O | 3.9 µM | 9.2 µM | 2.36 | 
29 | CCCC(=O)OCSc1ccccc1C(=O)Nc1ccc(C(N)=O)cc1 | 1.6 µM | 39 µM | 24.4 | 
30 | CCCC(=O)OCSc1c(F)cccc1C(=O)NCCC(N)=O | > 100 µM |  |  | 
31 | CCCC(=O)OCSc1ccccc1C(=O)NCCCCC(N)=O | 3.7 µM | 51.7 µM | 14 | 
32 | CCCC(=O)OCSc1ccccc1C(=O)N(C)CC(N)=O | > 100 µM | 55.3 µM |  | 
33 | CC(=O)Sc1ccccc1C(=O)NCCC(N)=O |  |  |  | Ka [7]: 84 M⁻¹ s⁻¹; Ka [8]: 84 M⁻¹ s⁻¹
34 | CCCC(=O)OCSc1ccccc1C(=O)Nc1ccccc1C(N)=O | 5.1 µM | 50.1 µM | 9.82 | 
35 | CCCC(=O)OCSc1ccccc1C(=O)NCCCC(N)=O | 1.2 µM | 56.6 µM | 47.2 | 
36 | CCCC(=O)OCSc1ccccc1C(=O)NCCNC(C)=O | 2.6 µM | 91.9 µM | 35.3 | 
37 | CCCC(=O)OCSc1ccccc1C(=O)NCC(=O)OC | > 100 µM | 27.3 µM |  | 
38 | CCCC(=O)OC[Se]c1ccccc1C(=O)NCC(N)=O | > 100 µM | 6.8 µM |  | 
39 | CCCC(=O)OCSc1ccccc1C(=O)NCC(=O)NC | 1.4 µM | > 100 µM | > 71.4 | 
40 | CCCC(=O)OCSc1ccccc1C(=O)N[C@H]1CCC[C@@H]1C(N)=O |  |  |  | EC50 [1]: 2.9 µM; CC50 (CEM-SS): 43.3 µM; Selectivity Index [4]: 15
41 | CCCC(=O)OC[Se]c1ccccc1C(=O)NCCC(N)=O | 8.6 µM | 10.5 µM | 1.22 | 
42 | CCCC(=O)OCSc1ccccc1C(=O)NCC(=O)NCC(N)=O | 27.5 µM | > 100 µM | > 3.64 | 
43 | CCCC(=O)OCSc1ccccc1C(N)=O | > 100 µM | 12.4 µM |  | 
44 | CCCC(=O)OCSc1ccccc1C(=O)Nc1cccc(C(N)=O)c1 | 1.2 µM | 17.5 µM | 14.6 | 
45 | CCCC(=O)OCSc1ccccc1C(=O)OCC(N)=O | > 100 µM | 82.1 µM |  | 
46 | CCCC(=O)OCSc1ccccc1C(=O)NCC(=O)NCc1ccccc1 | 4.8 µM | 29.3 µM | 6.1 | 
47 | CCCC(=O)OCSc1ccccc1C(=O)N[C@H]1CCC[C@@H]1C(N)=O (racemic) |  | 31.2 µM |  | EC50 [1]: 0.9 µM; Selectivity Index [4]: 34.7
48 | CCCC(=O)OCSc1ccccc1C(=O)NC1(C(N)=O)CCCC1 | < 8.2 µM | > 100 µM |  | 
49 | CCCC(=O)OCSc1ccccc1C(=O)N(C)CC(=O)N(C)C | > 100 µM | 57.3 µM |  | 
